Several values for one entry are separate records, joined by “and”; a condition that tells them apart may be missing. Equal entries are not always repeated.
Assays:
HEK-293T = assay: Multiplex assay against HEK293T; type: toxicity, cell-based; conditions: human, number of replicates 2
Procedure, shortened: (§1)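 With compound added, live cells were imaged on a CQ1 microscope at 37°C and 5% CO2; staining with Hoechst33342, BioTracker Green Microtubule Cytoskeleton Dye, MitoTracker Red and Annexin V Alexa Fluor 680 had been done at seeding. The CellPathfinder machine-learning gating scheme split cells into Hoechst high-intensity objects or normal cells, normal cells into healthy, pyknosed or fragmented nuclei, and pyknosed cells into mitotic or apoptotic. The tubulin, mitochondrial-mass and membrane-permeability phenotypes are per cents of healthy-nucleus cells.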

U2OS = assay: Multiplex assay against U2OS; type: toxicity, cell-based; conditions: human, number of replicates 2; procedure, shortened: as §1
[1] = 12 h, 1 µM, compound concentration 1 uM
[2] = 12 h, 10 µM, compound concentration 10 uM
[3] = 24 h, 1 µM, compound concentration 1 uM
[4] = 24 h, 10 µM, compound concentration 10 uM
[5] = 48 h, 1 µM, compound concentration 1 uM
[6] = 48 h, 10 µM, compound concentration 10 uM

SMILES: CCc1ncnc(N2CCN(C(C)=O)CC2)c1C#Cc1ccc(N)nc1.Cl.Cl
- Population Apoptotic (%) (HEK-293T; [1]): 62% and 67%
- Population Fragmented Nuclei (%) (HEK-293T; [1]): 5% and 4%
- Population Healthy Nuclei (%) (HEK-293T; [1]): 80% and 82%
- Population Hoechst High Intensity Objects (%) (HEK-293T; [1]): 12% and 10%
- Population Membrane Permeable-Phenotype (%) (HEK-293T; [1]): 2% and 0%
- Population Mitochondria Different-Phenotype (%) (HEK-293T; [1]): 40% and 39%
- Population Mitotic Cells (%) (HEK-293T; [1]): 37% and 32%
- Population Normal (%) (HEK-293T; [1]): 87% and 89%
- Population Pyknosed Nuclei (%) (HEK-293T; [1]): 13% and 12%
- Population Tubulin-Different-Phenotype (%) (HEK-293T; [1]): 62% and 57%
- Total Cell Count (HEK-293T; [1]): 352 and 438
- Population Apoptotic (%) (HEK-293T; [2]): 79% and 66%
- Population Fragmented Nuclei (%) (HEK-293T; [2]): 5% and 4%
- Population Healthy Nuclei (%) (HEK-293T; [2]): 77%
- Population Hoechst High Intensity Objects (%) (HEK-293T; [2]): 15% and 9%
- Population Membrane Permeable-Phenotype (%) (HEK-293T; [2]): 0% and 1%
- Population Mitochondria Different-Phenotype (%) (HEK-293T; [2]): 60% and 59%
- Population Mitotic Cells (%) (HEK-293T; [2]): 20% and 33%
- Population Normal (%) (HEK-293T; [2]): 84% and 90%
- Population Pyknosed Nuclei (%) (HEK-293T; [2]): 16% and 17%
- Population Tubulin-Different-Phenotype (%) (HEK-293T; [2]): 80% and 76%
- Total Cell Count (HEK-293T; [2]): 304 and 297
- Population Apoptotic (%) (HEK-293T; [3]): 66% and 56%
- Population Fragmented Nuclei (%) (HEK-293T; [3]): 8% and 11%
- Population Healthy Nuclei (%) (HEK-293T; [3]): 78% and 74%
- Population Hoechst High Intensity Objects (%) (HEK-293T; [3]): 15% and 23%
- Population Membrane Permeable-Phenotype (%) (HEK-293T; [3]): 1%
- Population Mitochondria Different-Phenotype (%) (HEK-293T; [3]): 41% and 42%
- Population Mitotic Cells (%) (HEK-293T; [3]): 33% and 43%
- Population Normal (%) (HEK-293T; [3]): 84% and 76%
- Population Pyknosed Nuclei (%) (HEK-293T; [3]): 12% and 14%
- Population Tubulin-Different-Phenotype (%) (HEK-293T; [3]): 68% and 67%
- Total Cell Count (HEK-293T; [3]): 305 and 394
- Population Apoptotic (%) (HEK-293T; [4]): 72% and 60%
- Population Fragmented Nuclei (%) (HEK-293T; [4]): 3% and 6%
- Population Healthy Nuclei (%) (HEK-293T; [4]): 78% and 74%
- Population Hoechst High Intensity Objects (%) (HEK-293T; [4]): 14%
- Population Membrane Permeable-Phenotype (%) (HEK-293T; [4]): 2% and 1%
- Population Mitochondria Different-Phenotype (%) (HEK-293T; [4]): 57% and 64%
- Population Mitotic Cells (%) (HEK-293T; [4]): 27% and 39%
- Population Normal (%) (HEK-293T; [4]): 85%
- Population Pyknosed Nuclei (%) (HEK-293T; [4]): 18%
- Population Tubulin-Different-Phenotype (%) (HEK-293T; [4]): 79% and 82%
- Total Cell Count (HEK-293T; [4]): 233 and 255
- Population Apoptotic (%) (HEK-293T; [5]): 71% and 74%
- Population Fragmented Nuclei (%) (HEK-293T; [5]): 14% and 9%
- Population Healthy Nuclei (%) (HEK-293T; [5]): 63% and 76%
- Population Hoechst High Intensity Objects (%) (HEK-293T; [5]): 20% and 31%
- Population Membrane Permeable-Phenotype (%) (HEK-293T; [5]): 1% and 3%
- Population Mitochondria Different-Phenotype (%) (HEK-293T; [5]): 37% and 25%
- Population Mitotic Cells (%) (HEK-293T; [5]): 28% and 25%
- Population Normal (%) (HEK-293T; [5]): 79% and 68%
- Population Pyknosed Nuclei (%) (HEK-293T; [5]): 21% and 14%
- Population Tubulin-Different-Phenotype (%) (HEK-293T; [5]): 72% and 67%
- Total Cell Count (HEK-293T; [5]): 307 and 445
- Population Apoptotic (%) (HEK-293T; [6]): 65% and 57%
- Population Fragmented Nuclei (%) (HEK-293T; [6]): 7%
- Population Healthy Nuclei (%) (HEK-293T; [6]): 72% and 73%
- Population Hoechst High Intensity Objects (%) (HEK-293T; [6]): 23% and 14%
- Population Membrane Permeable-Phenotype (%) (HEK-293T; [6]): 0%
- Population Mitochondria Different-Phenotype (%) (HEK-293T; [6]): 46% and 63%
- Population Mitotic Cells (%) (HEK-293T; [6]): 34% and 42%
- Population Normal (%) (HEK-293T; [6]): 76% and 85%
- Population Pyknosed Nuclei (%) (HEK-293T; [6]): 20% and 19%
- Population Tubulin-Different-Phenotype (%) (HEK-293T; [6]): 80% and 73%
- Total Cell Count (HEK-293T; [6]): 260 and 244
- Population Apoptotic (%) (U2OS; [1]): 100% and 70%
- Population Fragmented Nuclei (%) (U2OS; [1]): 19% and 10%
- Population Healthy Nuclei (%) (U2OS; [1]): 69% and 80%
- Population Hoechst High Intensity Objects (%) (U2OS; [1]): 0%
- Population Membrane Permeable-Phenotype (%) (U2OS; [1]): 0%
- Population Mitochondria Different-Phenotype (%) (U2OS; [1]): 0%
- Population Normal (%) (U2OS; [1]): 100%
- Population Pyknosed Nuclei (%) (U2OS; [1]): 11% and 9%
- Population Tubulin-Different-Phenotype (%) (U2OS; [1]): 55% and 90%
- Population Apoptotic (%) (U2OS; [2]): 50% and 55%
- Population Fragmented Nuclei (%) (U2OS; [2]): 18% and 10%
- Population Healthy Nuclei (%) (U2OS; [2]): 72%
- Population Hoechst High Intensity Objects (%) (U2OS; [2]): 0%
- Population Membrane Permeable-Phenotype (%) (U2OS; [2]): 4% and 3%
- Population Mitochondria Different-Phenotype (%) (U2OS; [2]): 2% and 4%
- Population Mitotic Cells (%) (U2OS; [2]): 50% and 44%
- Population Normal (%) (U2OS; [2]): 100% and 99%
- Population Pyknosed Nuclei (%) (U2OS; [2]): 9% and 17%
- Population Tubulin-Different-Phenotype (%) (U2OS; [2]): 87% and 58%
- Population Apoptotic (%) (U2OS; [3]): 55% and 56%
- Population Fragmented Nuclei (%) (U2OS; [3]): 9% and 7%
- Population Healthy Nuclei (%) (U2OS; [3]): 75% and 82%
- Population Hoechst High Intensity Objects (%) (U2OS; [3]): 0%
- Population Membrane Permeable-Phenotype (%) (U2OS; [3]): 2% and 0%
- Population Mitochondria Different-Phenotype (%) (U2OS; [3]): 2% and 0%
- Population Mitotic Cells (%) (U2OS; [3]): 44% and 43%
- Population Normal (%) (U2OS; [3]): 100% and 99%
- Population Pyknosed Nuclei (%) (U2OS; [3]): 14% and 10%
- Population Tubulin-Different-Phenotype (%) (U2OS; [3]): 72% and 90%

Source: ChEMBL document CHEMBL5303300, “EUbOPEN Chemogenomics Library - Multiplex” (2023)
